Activity calls are given as the source filed them. No cut-off for these calls is given here.
Key:
[1] = molecular target: ATP binding cassette transporter Abc1p (Issatchenkia orientalis) (UniProt Q09GQ4); test: Inhibition of Candida krusei ABC1 expressed in Saccharomyces cerevisiae isolate ADdelta at 131 nM; settings: Pichia kudriavzevii
How it was run: (§1)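 Agarose disk-diffusion test of S. cerevisiae AD overexpressing C. krusei Abc1p, with the parent AD strain as comparison. Cells were pregrown from YPD overnight into CSM to mid-log at 30°C. They were seeded at OD600 0.008 in CSM with 0.6% agarose, overlaid on CSM agar (pH 7.0). Paper disks carrying set nmol amounts of xenobiotic were applied, and plates were incubated at 30°C for 48 h before reading growth inhibition zones.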

[2] = molecular target: ATP binding cassette transporter Abc1p (Issatchenkia orientalis) (UniProt Q09GQ4); test: Inhibition of Candida krusei IF011 Abc1p assessed as reduction of itraconazole MIC at 5 ug after 48 hrs by agarose diffusion assay; settings: Pichia kudriavzevii
[3] = molecular target: ATP binding cassette transporter Abc1p (Issatchenkia orientalis) (UniProt Q09GQ4); test: Inhibition of Candida krusei Abc1p expressed in Saccharomyces cerevisiae isolate AD assessed as reduction of itraconazole MIC at 5 ug after 48 hrs by agarose diffusion assay; settings: Pichia kudriavzevii
[4] = molecular target: ATP binding cassette transporter Abc1p (Issatchenkia orientalis) (UniProt Q09GQ4); test: Inhibition of Candida krusei B2399 Abc1p assessed as reduction of itraconazole MIC at 5 ug after 48 hrs by agarose diffusion assay; settings: Pichia kudriavzevii
[5] = molecular target: ATP binding cassette transporter Abc1p (Issatchenkia orientalis) (UniProt Q09GQ4); test: Inhibition of Candida krusei ABC1 expressed in Saccharomyces cerevisiae isolate ADdelta at 20 nM; settings: Pichia kudriavzevii
Pichia kudriavzevii [6] = test: Increase in ABC1 mRNA expression in Candida krusei B2402 after 60 mins by hot-phenol extraction based Northern blotting; type: functional, organism-based
Pichia kudriavzevii [7] = test: Increase in ERG11 mRNA expression in Candida krusei B2401 after 60 mins by hot-phenol extraction based Northern blotting; type: functional, organism-based
[8] = molecular target: ATP binding cassette transporter Abc1p (Issatchenkia orientalis) (UniProt Q09GQ4); test: Inhibition of Candida krusei ABC1 expressed in Saccharomyces cerevisiae isolate ADdelta at 16 nM; settings: Pichia kudriavzevii; how it was run: as §1
[9] = molecular target: ATP binding cassette transporter Abc1p (Issatchenkia orientalis) (UniProt Q09GQ4); test: Inhibition of Candida krusei ABC1 expressed in Saccharomyces cerevisiae isolate ADdelta at 4 nM; settings: Pichia kudriavzevii

COC(=O)c1ccccc1-c1c2ccc(=N)cc-2oc2cc(N)ccc12
Activity [1]: Active

C=CC[C@@H]1/C=C(\C)C[C@H](C)C[C@H](OC)[C@H]2O[C@@](O)(C(=O)C(=O)N3CCCC[C@H]3C(=O)O[C@H](/C(C)=C/[C@@H]3CC[C@@H](O)[C@H](OC)C3)[C@H](C)[C@@H](O)CC1=O)[C@H](C)C[C@@H]2OC
Activity [2]: Active
Activity [3]: Active
Activity [4]: Active

C=C1[C@@H](C)[C@H]2[C@H](Cc3ccccc3)NC(=O)[C@]23[C@H](OC(C)=O)/C=C/[C@@](C)(O)C(=O)[C@@H](C)C/C=C/[C@H]3[C@@H]1O
Activity [5]: Active

CC(C)[C@@H](C)/C=C/[C@@H](C)[C@H]1CC[C@H]2C3=CC=C4C[C@@H](O)CC[C@]4(C)[C@H]3CC[C@]12C
Activity (Pichia kudriavzevii [6]): inactive
Activity (Pichia kudriavzevii [7]): inactive

CC/N=c1\cc2oc3cc(NCC)c(C)cc3c(-c3ccccc3C(=O)OCC)c-2cc1C
Activity [8]: Active

O=[N+]([O-])c1cc[n+]([O-])c2ccccc12
Activity [9]: inactive
